Measurements from ChEMBL document CHEMBL1144992, “Unsymmetrical DNA cross-linking agents: combination of the CBI and PBD pharmacophores” (J Med Chem, 2003).

What was measured:
[1] = system: UV4; assay: In vitro cellular toxicity against chinese hamster UV4 cell line after 4 hr of compound exposure; type: functional, cell-based; details: Cricetulus griseus, UV4, 4 h
Procedure, shortened: (§1)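 Cells exposed to drug for 4 h, then stained with sulforhodamine B 3 days later. IC50 interpolated as the concentration reducing cell density to 50% of same-plate controls. Values are the mean of 2-6 experiments.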

[2] = system: CHO-AA8; assay: In vitro cellular toxicity against chinese hamster AA8 cell line after 4 hr of compound exposure; type: functional, cell-based; details: Cricetulus griseus, CHO-AA8, 4 h; procedure, shortened: as §1
[3] = system: SK-OV-3; assay: In vitro cellular toxicity against human ovarian carcinoma SKOV3 cell line after 4 hr of compound exposure; type: functional, cell-based; details: SK-OV-3, 4 h; procedure, shortened: as §1
[4] = system: EMT6; assay: In vitro cellular toxicity against murine mammary carcinoma EMT6 cell line after 4 hr of compound exposure; type: functional, cell-based; details: Mus musculus, EMT6, 4 h; procedure, shortened: as §1
[5] = system: Panel (Carcinoma cell lines); assay: In vitro drug concentration required for 50% inhibition of 60 different human cancer cell lines compared to controls; type: functional
[6] = Ratio of LC50 values between the least sensitive and most sensitive human cancer cell lines; type: functional
Procedure, shortened: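 NCI 60-cell-line panel covering nine tissue types. LC50 is concentration producing 50% reduction in cells. Value is ratio of LC50 for least sensitive versus most sensitive line.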

[7] = system: Nucleic Acid; assay: Tested for its ability to cross-link linearized plasmid DNA pcDNA3 following 18 hr of exposure at 37 degree celsius; type: functional
Procedure, shortened: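 EcoRI-linearized pcDNA3 plasmid (5400 bp), 3'-end labelled with α-32P-dATP by Klenow. 50 ng DNA incubated with drug (DMSO) in TE pH 7.5, 10 µL final volume, 18 h at 37 °C. Denatured with NaOH strand-separation buffer for 5-10 min, then run on 0.8% agarose gel. Double-stranded fraction quantified by phosphorimaging. At least five concentrations tested, 2-4 assays. C50 taken from a 3-parameter logistic fit capped at 100%.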

[8] = Ratio of maximum tolerated dose of intravenous to intraperitoneal injection in mice; type: functional
Procedure, shortened: (§2)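 Female non-tumour-bearing C3H/HeN mice received a single ip or iv injection in 100% DMSO at 0.001 mL/g. Doses stepped in 1.33-fold increments on a fixed scale, with 60-day observation. MTD defined as highest dose giving no deaths in a group of 6 and ≤15% mean body weight loss on day 4. Ratio is iv MTD over ip MTD.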

[9] = system: Mus musculus; assay: Average time for WiDr tumor xenograft to reach a diameter of 17 mm following single intravenous injection at day 0 where tumor diameter was 8 mm in mice; type: functional
Procedure, shortened: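 Subcutaneous flank implant of WiDr cells (10^7 cells/mouse) in female CD-1 nude mice. Randomised at mean tumour diameter 8 mm (5-11 mice/group). Single iv dose at predetermined MTD, formulated in 100% DMSO at 0.001 mL/g, on day 0. Calipers used until mean diameter reached 17 mm, then culled. Values are average days to end point; ANOVA with Dunnett's test.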

[10] = system: Mus musculus; assay: In vivo maximum tolerated dose for single intraperitoneal injection in non tumor-bearing C3H/HeN mice; type: functional; procedure, shortened: as §2
[11] = system: Mus musculus; assay: In vivo maximum tolerated dose for single intravenous injection in non-tumor-bearing C3H/HeN mice; type: functional; procedure, shortened: as §2
[12] = system: HT-29; assay: In vitro cytotoxicity against human tumor HT-29 cell line was measured as concentration to reduce [3H]thymidine uptake to 50% of that of the controls; type: functional, cell-based; details: HT-29, 5 days
Procedure, shortened: (§3)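 Cell suspensions exposed to drug continuously for 5 days. [3H]thymidine (0.25 µCi/mL, 0.1 µM) plus 5-fluoro-2'-deoxyuridine (0.1 µM) added 4 h before termination. Pronase 2 mg/mL in 4 mM Na4EDTA released adherent cells before aspiration and filtration. IC50 interpolated against same-plate controls. Mean of 2-3 experiments, some single determinations.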

[13] = system: COLO 205; assay: In vitro cytotoxicity against human tumor COLO 205 cell line was measured as concentration to reduce [3H]thymidine uptake to 50% of that of the controls; type: functional, cell-based; details: COLO 205, 5 days; procedure, shortened: as §3
[14] = system: SiHa; assay: In vitro cytotoxicity against human tumor SiHa cell line was measured as concentration to reduce [3H]thymidine uptake to 50% of that of the controls; type: functional, cell-based; procedure, shortened: as §3
[15] = system: WiDr; assay: In vitro cytotoxicity against human tumor WiDr cell line was measured as concentration to reduce [3H]thymidine uptake to 50% of that of the controls; type: functional, cell-based; procedure, shortened: as §3
[16] = system: SK-OV-3; assay: In vitro cytotoxicity against human tumor SKOV3 cell line was measured as concentration to reduce [3H]thymidine uptake to 50% of that of the controls; type: functional, cell-based; details: SK-OV-3, 5 days; procedure, shortened: as §3

Compound | IC50 [1] | IC50 [2] | IC50 [3] | IC50 [4] | GI50 [5] | Ratio [6] | C50 [7] | MTD ratio [8] | Time [9] | MTD [10] | MTD [11] | IC50 [12] | IC50 [13] | IC50 [14] | IC50 [15] | IC50 [16]
CC(=O)N1C[C@H](CCl)c2c1cc(O)c1ccccc21 | 1800 nM | 14000 nM | 14000 nM | 12000 nM |  |  |  |  |  |  |  |  |  |  |  | 
COc1cc2c(cc1OCC(=O)N1C[C@H](CCl)c3c1cc(O)c1ccccc31)N=CC1CCCN1C2=O (single isomer, unassigned) | 6.1 nM | 48 nM | 16 nM | 5 nM | 91 nM | 200 | 1.21 µM |  |  |  |  |  |  |  |  | 
COc1cc2c(cc1OCCC(=O)N1C[C@H](CCl)c3c1cc(O)c1ccccc31)N=CC1CCCN1C2=O (single isomer, unassigned) | 860 nM | 1600 nM | 960 nM | 300 nM | 3200 nM | 35 | 7.9 µM |  |  |  |  |  |  |  |  | 
COc1cc2c(cc1OCCCCCC(=O)N1C[C@H](CCl)c3c1cc(O)c1ccccc31)N=CC1CCCN1C2=O (single isomer, unassigned) | 1.5 nM | 4.2 nM | 3 nM | 0.56 nM | 18 nM | 2400 | 0.13 µM | 17.7 | 24.4 days | 0.75 µM/kg | 13.3 µM/kg | 0.25 nM | 0.18 nM | 0.2 nM | 0.28 nM | 0.2 nM
COc1cc2c(cc1OCCCCCC(=O)N1C[C@@H](CCl)c3c1cc(O)c1ccccc31)NC(=O)[C@@H]1CCCN1C2=O | 13 nM | 29 nM | 6.2 nM | 3.2 nM |  |  |  |  |  |  |  |  |  |  |  | 
COc1cc2c(cc1OCCCC(=O)N1C[C@@H](CCl)c3c1cc(O)c1ccccc31)N=C[C@@H]1CCCN1C2=O | 0.074 nM | 0.13 nM | 0.14 nM | 0.03 nM | < 10 nM | >10000 | 0.017 µM | 100 | 26 days | 0.00316 µM/kg | 0.316 µM/kg | 0.021 nM | 0.037 nM | 0.012 nM | 0.014 nM | 0.021 nM
COc1cc2c(cc1OCCCCC(=O)N1C[C@@H](CCl)c3c1cc(O)c1ccccc31)N=C[C@@H]1CCCN1C2=O | 5.9 nM | 11 nM | 11 nM | 3.1 nM | 79 nM | 160 | 0.56 µM |  |  |  |  |  |  |  |  | 
CC(=O)N1C[C@@H](CCl)c2c1cc(O)c1ccccc21 | 59 nM | 210 nM | 360 nM | 280 nM |  |  |  |  |  |  |  |  |  |  |  | 
COc1cc2c(cc1OCCC(=O)N1C[C@@H](CCl)c3c1cc(O)c1ccccc31)N=C[C@@H]1CCCN1C2=O | 160 nM | 240 nM | 200 nM | 51 nM | 500 nM | 50 | 5 µM |  |  |  |  |  |  |  |  | 
COc1cc2c(cc1OCCCOc1cc3c(cc1OC)C(=O)N1CCC[C@H]1C=N3)N=C[C@@H]1CCCN1C2=O [DSB-120] | 86 nM | 340 nM | 140 nM | 23 nM |  |  | 0.029 µM | 4.21 | 22.8 days | 1 µM/kg | 4.21 µM/kg | 8.7 nM | 7 nM | 7.3 nM | 10 nM | 6.3 nM
COc1cc2c(cc1OCCCCCC(=O)N1CC(C)c3c1cc(O)c1ccccc31)N=C[C@@H]1CCCN1C2=O (stereo partly drawn) | 2500 nM | 4500 nM | 2100 nM | 840 nM |  |  |  |  |  |  |  |  |  |  |  | 
COc1cc2cc(C(=O)N3C[C@@H](CCl)c4c3cc(O)c3ccccc43)[nH]c2c(OC)c1OC | 0.09 nM | 0.21 nM | 0.29 nM | 0.13 nM |  |  |  |  |  |  |  |  |  |  |  | 
COc1cc2c(cc1OCCCCCC(=O)N1C[C@@H](CCl)c3c1cc(O)c1ccccc31)N=C[C@@H]1CCCN1C2=O | 0.023 nM | 0.054 nM | 0.032 nM | 0.0078 nM | < 10 nM | >10000 | 0.022 µM | 10 | 40.8 days | 0.0178 µM/kg | 0.178 µM/kg | 0.0027 nM | 0.0035 nM | 0.0028 nM | 0.0039 nM | 0.0033 nM
COc1cc2c(cc1OCCCCC(=O)N1C[C@H](CCl)c3c1cc(O)c1ccccc31)N=CC1CCCN1C2=O (single isomer, unassigned) | 14 nM | 40 nM | 35 nM | 12 nM | 130 nM | 190 | 1.05 µM |  |  |  |  |  |  |  |  | 
COc1cc2c(cc1O)N=C[C@@H]1CCCN1C2=O | 1500 nM | 2000 nM | 1900 nM | 1100 nM |  |  |  |  |  |  |  |  |  |  |  | 
COc1cc2c(cc1OCCCC(=O)N1C[C@H](CCl)c3c1cc(O)c1ccccc31)N=CC1CCCN1C2=O (single isomer, unassigned) | 0.83 nM | 4 nM | 1.9 nM | 0.3 nM | 13 nM | 3200 | 0.025 µM |  |  |  |  |  |  |  |  | 
